Reference: ChEMBL document CHEMBL3745692, “Novel iodoacetamido benzoheterocyclic derivatives with potent antileukemic activity are inhibitors of STAT5 phosphorylation” (Eur J Med Chem, 2016)

Experiments:
K562 [1] = assay: Cell cycle arrest in human K562 cells assessed as accumulation at S-phase at 0.5 uM for 24 hrs by propidium iodide staining based flow cytometry (reference value: 47.84%); format: functional
In short: (§1)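 K562 cells in RPMI 1640 with 10% FCS, penicillin/streptomycin and L-glutamine, 5% CO2, 37 °C; exposed 24 h. Cells washed in ice-cold PBS, resuspended at 1×10^6/mL in hypotonic solution of propidium iodide 50 µg/mL in 0.1% sodium citrate plus 0.03% nonidet P-40 for 30 min. DNA content read as single-parameter flow cytometry histograms; phase distribution modelled.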

[2] = target: T1, Signal transducer and activator of transcription 5A (Homo sapiens) (UniProt P42229); assay: Inhibition of STAT5 phosphorylation in human K562 cells at 0.5 uM after 24 hrs by flow cytometry (reference value: 315.56); format: cell-based
T1 sequence (whole entry): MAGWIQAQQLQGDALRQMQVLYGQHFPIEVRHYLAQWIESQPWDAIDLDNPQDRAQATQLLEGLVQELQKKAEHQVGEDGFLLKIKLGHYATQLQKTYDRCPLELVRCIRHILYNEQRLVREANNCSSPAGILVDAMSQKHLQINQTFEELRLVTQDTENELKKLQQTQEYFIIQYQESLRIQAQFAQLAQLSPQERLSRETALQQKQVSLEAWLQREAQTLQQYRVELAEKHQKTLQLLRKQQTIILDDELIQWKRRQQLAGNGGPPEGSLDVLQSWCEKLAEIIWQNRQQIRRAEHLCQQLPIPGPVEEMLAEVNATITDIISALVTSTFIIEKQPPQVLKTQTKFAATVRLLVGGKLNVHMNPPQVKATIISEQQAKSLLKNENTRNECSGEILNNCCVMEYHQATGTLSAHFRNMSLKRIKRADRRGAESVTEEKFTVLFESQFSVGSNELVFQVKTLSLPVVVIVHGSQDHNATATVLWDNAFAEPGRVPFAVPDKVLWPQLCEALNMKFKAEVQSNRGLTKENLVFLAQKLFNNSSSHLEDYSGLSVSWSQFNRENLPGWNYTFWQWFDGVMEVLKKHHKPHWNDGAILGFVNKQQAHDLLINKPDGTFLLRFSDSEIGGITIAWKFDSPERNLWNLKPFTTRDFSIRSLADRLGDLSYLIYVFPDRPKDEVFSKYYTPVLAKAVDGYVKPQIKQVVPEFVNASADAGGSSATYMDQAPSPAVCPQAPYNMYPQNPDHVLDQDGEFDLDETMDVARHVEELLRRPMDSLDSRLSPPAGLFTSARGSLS
In short: (§2)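 After 24 h exposure, about 1×10^6 K562 cells were PBS-washed and fixed/permeabilised for 20 min at 4 °C. They were then stained for 30 min at 4 °C with PE-conjugated anti-pSTAT5 monoclonal antibody, with an isotype antibody as control. Median fluorescence was read by flow cytometry and compared with untreated cells stained for pSTAT5.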

[3] = target: T1, Signal transducer and activator of transcription 5A (Homo sapiens); assay: Inhibition of STAT5 phosphorylation in human K562 cells at 0.5 uM after 24 hrs by flow cytometry relative to control; format: cell-based; in short: as §2
K562 [4] = assay: Potency index, ratio AC50 of imatinib mesilate to AC50 of compound for induction of apoptosis in human K562; format: functional
In short: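 K562 cells in RPMI 1640 with 10% FCS, treated 48 h over a concentration range. Apoptosis scored morphologically after acridine orange/ethidium bromide staining (≥300 cells counted, chromatin condensation, apoptotic bodies) and by annexin V-FITC/propidium iodide flow cytometry. AC50 is the concentration giving 50% apoptotic cells, mean ± SE of 2–3 experiments.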

K562 [5] = assay: Potency index, ratio IC50 of imatinib mesilate to IC50 of compound for antiprolifertive activity against human K562; format: functional
In short: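 K562 cells grown in RPMI 1640 with 10% FCS at 37 °C, 5% CO2. 2×10^5 cells/mL exposed to a range of concentrations for 48 h. Viable cells counted by trypan blue exclusion, as % of control.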

K562 [6] = assay: Cell cycle arrest in human K562 cells assessed as accumulation at G1 phase at 0.5 uM for 24 hrs by propidium iodide staining based flow cytometry (reference value: 39.27%); format: functional; in short: as §1
K562 [7] = assay: Cell cycle arrest in human K562 cells assessed as accumulation at G2M-phase at 0.5 uM for 24 hrs by propidium iodide staining based flow cytometry (reference value: 12.89%); format: functional; in short: as §1
K562 [8] = assay: Induction of apoptosis in human K562 cells after 48 hrs by annexinV and propidium iodide staining based flow cytometry; format: functional, cell-based; details: K562, 48 h
In short: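 After 48 h drug exposure, 1×10^6 cells were washed in PBS and spun at 200×g for 5 min. They were stained with FITC-annexin V plus propidium iodide for 15 min at 20 °C and annexin V-positive cells counted by flow cytometry. Apoptosis was also scored morphologically with acridine orange/ethidium bromide, counting at least 300 cells. AC50 is the concentration inducing apoptosis in 50% of cells; mean ± SE from two to three experiments.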

K562 [9] = assay: Antiproliferative activity against human K562 cells after 48 hrs by trypan blue dye exclusion assay; format: functional, cell-based; details: K562, 48 h

## COc1cc2oc(C(=O)c3cc(OC)c(OC)c(OC)c3)c(C)c2cc1NC(=O)CI
K562 [1]
  Activity: 35.47%
[2]
  Flu intensity: 176
[3]
  inhibition: 44%
K562 [4]
  Ratio IC50: 2.7
K562 [5]
  Ratio IC50: 3.1
K562 [6]
  Activity: 35.78%
K562 [7]
  Activity: 28.76%
K562 [8]
  AC50: 250 nM
K562 [9]
  IC50: 70 nM
